Reference: article PMC11618456 (Nature Communications, 2024)
One block for each compound: values may come before it.

What was measured:
[1] = system: Fech-mut mice; experiment: EPP-associated phototoxicity in Fech-mut mice after light exposure; type: in vivo, mouse
[2] = target: T1, ABCG2 (Mus musculus, UniProt Q7TMS5); experiment: PPIX efflux from RBCs of Fech-mut mice; type: cell-based; details: 10 µM, up to 3 h
T1 sequence (Q7TMS5 1-657): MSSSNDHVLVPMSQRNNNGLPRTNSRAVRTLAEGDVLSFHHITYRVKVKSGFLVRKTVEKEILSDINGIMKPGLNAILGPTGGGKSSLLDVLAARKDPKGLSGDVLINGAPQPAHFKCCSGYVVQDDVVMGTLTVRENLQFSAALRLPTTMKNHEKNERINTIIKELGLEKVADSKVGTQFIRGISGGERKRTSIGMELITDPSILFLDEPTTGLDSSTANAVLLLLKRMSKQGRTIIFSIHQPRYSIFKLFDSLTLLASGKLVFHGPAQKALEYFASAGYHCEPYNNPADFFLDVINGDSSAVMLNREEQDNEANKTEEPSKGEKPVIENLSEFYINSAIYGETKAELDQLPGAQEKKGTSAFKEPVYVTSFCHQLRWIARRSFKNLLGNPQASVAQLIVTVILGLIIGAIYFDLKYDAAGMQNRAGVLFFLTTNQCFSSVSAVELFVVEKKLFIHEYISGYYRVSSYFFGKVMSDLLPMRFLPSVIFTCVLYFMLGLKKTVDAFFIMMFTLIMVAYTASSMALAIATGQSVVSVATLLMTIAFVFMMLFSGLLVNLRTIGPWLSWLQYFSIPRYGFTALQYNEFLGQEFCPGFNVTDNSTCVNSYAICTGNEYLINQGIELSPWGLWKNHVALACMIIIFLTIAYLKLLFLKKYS
Method in brief: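 Fech-mut mouse RBCs were cultured in phenol-red-free RPMI 1640 at 2 × 10^8 cells/well, 37 °C, gently shaken and light-protected, with or without 10 µM test compound for 1 or 3 h. Medium PPIX was read by fluorescence (ex 405 nm, em 630 nm) and expressed as % of RBC PPIX at time 0. n = 3 mice, duplicate incubations, mean ± SEM.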

[3] = system: Fech-mut mice; experiment: Safety after short-term treatment; type: in vivo, mouse; details: 100 mg/kg po, 5 days
[4] = system: A549 cells; experiment: Cytotoxicity MTT assay; type: cell-based; details: Table 1
[5] = Cytotoxicity MTT assay; type: cell-based; details: human, A549 cells, CC50, half-cytotoxic concentration, 72 h, MTT; mean ± SD (n ≥ 3)
[6] = system: ABCB1; experiment: Effect on ABCB1; type: in vivo, mouse; details: WT mice, 100 mg/kg po pretreatment, paclitaxel as substrate
[7] = system: PPIX in serum of Fech-mut mice; experiment: PPIX distribution in serum of Fech-mut mice; type: in vivo, mouse; details: 100 mg/kg po
[8] = in vitro; details: Fech-mut (BALB/c background), mouse, serum from Fech-mut mice treated with K31, oral, 100 mg/kg
[9] = system: WT mice; experiment: Sub-chronic study; type: in vivo, mouse; details: 100 mg/kg po, 23 days
Method in brief: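 Male wild-type mice aged 8 weeks got vehicle or test compound 100 mg/kg orally for 23 days (n = 4 per group), weighed daily before dosing. On day 24, blood, liver, kidney and spleen were collected for organ/body weight ratios. Serum ALT, AST and ALP were measured by enzymatic kits, and liver histology was assessed.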

[10] = Pharmacokinetics in WT mice after oral treatment; type: in vivo, mouse; details: 100 mg/kg po, Fig. 1d
[11] = Metabolic stability in human liver microsomes; type: in vitro ADME; details: for Stability in HLM (% remaining) 30 min / Stability in HLM (% remaining) 60 min: 1 mg/mL HLM, 1 mM NADPH, 20 µM compound, mean ± SD
Method in brief: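 Incubations in 1× PBS held 1 mg/mL HLM, 1 mM NADPH and 20 µM test compound at 37 °C for up to 60 min. Remaining compound was quantified by UPLC-QTOFMS, n = 3 per time point.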

SMILES: COc1ccc2c3c([nH]c2c1)[C@H](CC(C)C)N1C(=O)[C@H](CC(=O)NC(C)C)NC(=O)[C@@H]1C3 [K31]
withdrawal test: phototoxicity after K31 withdrawal ([1]; 100 mg/kg po days 1-4, then withdrawn, light continued days 5-8): recurrence of light-triggered phototoxicity was observed in the skin of Fech-mut mice from the second day of K31 withdrawal | oxidative stress and inflammation in the skin ([1]; 100 mg/kg po, light exposure, once daily for 5 days): attenuated oxidative stress and inflammation | light-triggered phototoxicity (gross appearance of the skin) ([1]; 30 and 100 mg/kg po, once daily for 5 days, both sexes): significantly decreased | histological changes of skin (missing epidermis, damaged subepidermal collagen) ([1]; po pretreatment, light exposure, H&E, Sirius Red): prevented | PPIX release from the RBCs of Fech-mut mice (in words) [2]: markedly decreased | PPIX levels in the liver (in words) [3]: did not alter | liver damage, alanine aminotransaminase (in words) [3]: did not potentiate liver damage | mean corpuscular hemoglobin in blood (in words) [3]: no significant impact | total hemoglobin in blood (in words) [3]: no significant impact | morphological changes in the liver and kidney ([3]; H&E): did not cause morphological changes | cytotoxicity compared with other Ko143 analogs [4]: less cytotoxic when compared to other Ko143 analogs | CC50 at 72 h [5]: > 100 µM | inhibitory effect on ABCB1 [6]: no inhibitory effect | PPIX in serum (in words) [7]: significant decrease | fraction unbound at 16 h [8]: 0.0585 | biomarkers of liver toxicity (ALT, AST, ALP) (in words) [9]: did not alter | growth (body weight gain) (in words) [9]: did not alter | ratios of organ (liver, kidney, and spleen) to body weight (in words) [9]: did not alter | pharmacokinetic profile after oral treatment (in words) [10]: outstanding pharmacokinetic profiles | Stability in HLM (% remaining) 30 min [11]: 65 ± 3 % remaining | Stability in HLM (% remaining) 60 min [11]: 49 ± 9 % remaining | metabolic stability (in words) ([11]; incubation with human liver microsomes, Fig. 1c): significantly improved

Stability in HLM (% remaining) 30 min [11]: 74 ± 25 % remaining | Stability in HLM (% remaining) 60 min [11]: 60 ± 3 % remaining
SMILES: COc1ccc2c3c([nH]c2c1)[C@H](CC(C)C)N1C(=O)[C@H](CC(=O)NC(C)(C)C)NC(=O)[C@@H]1C3 [K3]
CC50 at 72 h [5]: 58.9 ± 5.3 µM

Stability in HLM (% remaining) 30 min [11]: 45 ± 2 % remaining | Stability in HLM (% remaining) 60 min [11]: 26 ± 2 % remaining
SMILES: COc1ccc2c3c([nH]c2c1)[C@H](CC(C)C)N1C(=O)[C@H](CC(=O)NC2CCCCC2)NC(=O)[C@@H]1C3 [K23]
CC50 at 72 h [5]: 46.6 ± 0.9 µM

Stability in HLM (% remaining) 30 min [11]: 37 ± 3 % remaining | Stability in HLM (% remaining) 60 min [11]: 18 ± 1 % remaining
SMILES: COc1ccc2c3c([nH]c2c1)[C@H](CC(C)C)N1C(=O)[C@H](CC(=O)NCc2ccccc2)NC(=O)[C@@H]1C3 [K33]
CC50 at 72 h [5]: 31.1 ± 3.7 µM

SMILES: COc1ccc2c3c([nH]c2c1)[C@H](CC(C)C)N1C(=O)[C@H](CC(=O)N2CCCCC2)NC(=O)[C@@H]1C3 [K25]
CC50 at 72 h [5]: 26.5 ± 2.5 µM
